Measurements taken from PMC9524580 (Neuropharmacology, 2022).
“Also recorded” adds a separate entry of the source.

Tests used:
α3β4 nAChR = α3β4 nAChR (Homo sapiens, UniProt P30926+P32297); assay type: cell-based; settings: 100 μM n-MP co-applied with 100 μM ACh; alpha:beta RNA 5:1 or 1:5 (either set)
How it was run: (§1)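 Xenopus oocytes were injected with human α3 plus β2 or β4 subunit RNA at alpha:beta ratios of 1:5 or 5:1. Two-electrode voltage clamp at −60 mV, 24 °C, with Ringer's (pH 7.2, 1 μM atropine) at 4 ml/min.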

α3β2 nAChR = α3β2 nAChR (Homo sapiens, UniProt P17787+P32297); assay type: cell-based; settings: 100 μM n-MP co-applied with 100 μM ACh
How it was run: as §1

[1] = target: low sensitivity (LS) α4(3)β2(2) nAChR (Homo sapiens, UniProt P17787+P43681); experiment: Two-electrode voltage clamp of Xenopus oocytes expressing LS α4β2 nAChR; assay type: cell-based; settings: for Effect on ACh-evoked peak-current responses of LS α4β2 receptors: 100 μM compound co-applied with control ACh (100 μM)
human α7 nAChR = human α7 nAChR (Homo sapiens, UniProt P36544); experiment: Two-electrode voltage clamp of Xenopus oocytes expressing α7 nAChR; assay type: cell-based; settings: for α7 net-charge response to compound co-applied with PNU-120596: 100 μM compound + 10 μM PNU-120596, compared to PNU-120596 alone or ACh control
How it was run: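 Human α7 clone co-injected with human RIC3 in Xenopus oocytes. Oocytes were clamped at −60 mV at 24 °C and perfused at 2 ml/min with Ringer's (115 mM NaCl, 2.5 mM KCl, 1.8 mM CaCl2, 10 mM HEPES, 1 μM atropine, pH 7.2). […] Compound was 100 μM, alone or with 10 μM PAM; n = 6–8 oocytes; ANOVA.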

[2] = target: high sensitivity (HS) α4(2)β2(3) nAChR (Homo sapiens, UniProt P17787+P43681); assay type: cell-based; settings: for Effect on ACh-evoked peak-current responses of HS α4β2 receptors: 100 μM compound co-applied with control ACh (10 μM)
α4(2)β2(2)α5 nAChR = α4(2)β2(2)α5 nAChR (Homo sapiens, UniProt P17787+P30532+P43681); experiment: Two-electrode voltage clamp of Xenopus oocytes expressing α4β2α5 nAChR; assay type: cell-based; settings: 100 μM n-MP co-applied with 10 μM ACh
How it was run: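 Human α4(2)β2(2)α5 receptors expressed in Xenopus laevis oocytes. Voltage-clamped at −60 mV and room temperature (24 °C), perfused at 4 ml/min with atropine-containing Ringer's, pH 7.2. […] At least five oocytes; mean ± S.D.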

[3] = inferred from use as biomarker of coffee consumption; ref Bresciani et al., 2020; cited from earlier work
β3α4β2α6β2 nAChR = β3α4β2α6β2 nAChR (Homo sapiens, UniProt P17787+P43681+Q05901+Q15825); assay type: cell-based; settings: 100 μM n-MP co-applied with 30 μM ACh
How it was run: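 Oocytes from female Xenopus laevis expressed human β3α4β2α6β2 from a linked-subunit concatamer. Two-electrode voltage clamp at −60 mV and 24 °C. Bath perfusion at 4 ml/min with Ringer's (115 mM NaCl, 2.5 mM KCl, 1.8 mM CaCl2, 10 mM HEPES, 1 μM atropine, pH 7.2). […] Responses were relative to the mean of the two controls; n = 6, mean ± S.D.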

Chain of human α7 nAChR (P36544 23-502): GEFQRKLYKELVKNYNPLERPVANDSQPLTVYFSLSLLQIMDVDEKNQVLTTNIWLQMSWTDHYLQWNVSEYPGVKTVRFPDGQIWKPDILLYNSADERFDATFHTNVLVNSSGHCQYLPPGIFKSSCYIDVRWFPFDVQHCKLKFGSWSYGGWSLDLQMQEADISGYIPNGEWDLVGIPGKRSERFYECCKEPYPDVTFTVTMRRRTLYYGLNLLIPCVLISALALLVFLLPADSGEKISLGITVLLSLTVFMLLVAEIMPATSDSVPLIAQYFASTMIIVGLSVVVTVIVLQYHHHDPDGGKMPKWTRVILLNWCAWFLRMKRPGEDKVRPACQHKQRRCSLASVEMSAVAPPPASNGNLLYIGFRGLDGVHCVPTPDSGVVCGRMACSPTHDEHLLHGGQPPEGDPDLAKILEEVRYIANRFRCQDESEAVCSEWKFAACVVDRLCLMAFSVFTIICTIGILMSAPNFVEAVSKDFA
Chain of high sensitivity (HS) α4(2)β2(3) nAChR (P17787 26-502): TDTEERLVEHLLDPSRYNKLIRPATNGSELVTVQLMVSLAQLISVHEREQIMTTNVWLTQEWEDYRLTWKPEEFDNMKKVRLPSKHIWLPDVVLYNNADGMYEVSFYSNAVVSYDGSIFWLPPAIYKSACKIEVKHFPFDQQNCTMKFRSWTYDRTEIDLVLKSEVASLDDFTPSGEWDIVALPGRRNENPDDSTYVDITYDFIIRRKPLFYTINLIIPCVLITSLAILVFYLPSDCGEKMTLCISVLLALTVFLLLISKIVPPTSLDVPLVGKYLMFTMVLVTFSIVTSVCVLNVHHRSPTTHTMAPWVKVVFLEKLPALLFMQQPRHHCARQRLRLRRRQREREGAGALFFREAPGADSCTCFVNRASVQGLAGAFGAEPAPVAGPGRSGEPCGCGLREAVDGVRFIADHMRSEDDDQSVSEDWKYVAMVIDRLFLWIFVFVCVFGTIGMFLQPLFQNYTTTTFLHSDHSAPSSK
Chain of high sensitivity (HS) α4(2)β2(3) nAChR (P43681 29-627 limits assumed): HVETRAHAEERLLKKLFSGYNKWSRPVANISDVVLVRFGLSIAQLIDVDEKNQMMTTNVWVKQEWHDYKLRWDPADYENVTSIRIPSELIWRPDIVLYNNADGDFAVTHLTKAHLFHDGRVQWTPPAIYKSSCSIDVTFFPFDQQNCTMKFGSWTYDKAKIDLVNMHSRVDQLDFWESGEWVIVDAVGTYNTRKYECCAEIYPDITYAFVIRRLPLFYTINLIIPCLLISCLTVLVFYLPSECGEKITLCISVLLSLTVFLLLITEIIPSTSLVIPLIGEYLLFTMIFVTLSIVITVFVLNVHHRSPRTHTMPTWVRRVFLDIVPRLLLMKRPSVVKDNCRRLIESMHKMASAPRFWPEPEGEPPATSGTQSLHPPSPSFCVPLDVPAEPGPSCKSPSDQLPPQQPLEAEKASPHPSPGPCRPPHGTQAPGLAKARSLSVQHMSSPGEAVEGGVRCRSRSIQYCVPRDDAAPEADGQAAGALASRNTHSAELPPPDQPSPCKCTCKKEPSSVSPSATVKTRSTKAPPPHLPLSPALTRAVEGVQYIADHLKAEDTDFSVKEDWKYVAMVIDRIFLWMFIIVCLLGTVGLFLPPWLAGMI
Chain of high sensitivity (HS) α4(2)β2(3) nAChR (P17787 26-502): as the sequence (P17787 26-502) above
Chain of low sensitivity (LS) α4(3)β2(2) nAChR (P17787 26-502): as above
Chain of low sensitivity (LS) α4(3)β2(2) nAChR (P43681 29-627 limits assumed): as the sequence (P43681 29-627 limits assumed) above
Chain of low sensitivity (LS) α4(3)β2(2) nAChR (P43681 29-627 limits assumed): as above
Chain of α3β2 nAChR (P32297 32-505): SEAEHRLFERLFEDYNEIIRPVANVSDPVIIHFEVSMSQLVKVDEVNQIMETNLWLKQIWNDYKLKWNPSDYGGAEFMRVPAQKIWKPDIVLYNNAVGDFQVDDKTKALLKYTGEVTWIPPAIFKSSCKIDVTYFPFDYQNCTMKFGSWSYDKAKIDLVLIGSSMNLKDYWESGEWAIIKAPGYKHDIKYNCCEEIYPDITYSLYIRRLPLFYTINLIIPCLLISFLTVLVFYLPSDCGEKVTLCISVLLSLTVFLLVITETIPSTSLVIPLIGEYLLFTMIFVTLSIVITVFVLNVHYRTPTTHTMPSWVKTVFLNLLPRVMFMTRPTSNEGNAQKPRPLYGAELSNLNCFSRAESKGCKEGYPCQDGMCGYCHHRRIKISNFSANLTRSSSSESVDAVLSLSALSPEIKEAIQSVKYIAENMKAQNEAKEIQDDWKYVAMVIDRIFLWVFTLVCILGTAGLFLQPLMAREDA
Chain of α3β2 nAChR (P17787 26-502): as the sequence (P17787 26-502) above
Chain of β3α4β2α6β2 nAChR (Q05901 25-458 limits assumed): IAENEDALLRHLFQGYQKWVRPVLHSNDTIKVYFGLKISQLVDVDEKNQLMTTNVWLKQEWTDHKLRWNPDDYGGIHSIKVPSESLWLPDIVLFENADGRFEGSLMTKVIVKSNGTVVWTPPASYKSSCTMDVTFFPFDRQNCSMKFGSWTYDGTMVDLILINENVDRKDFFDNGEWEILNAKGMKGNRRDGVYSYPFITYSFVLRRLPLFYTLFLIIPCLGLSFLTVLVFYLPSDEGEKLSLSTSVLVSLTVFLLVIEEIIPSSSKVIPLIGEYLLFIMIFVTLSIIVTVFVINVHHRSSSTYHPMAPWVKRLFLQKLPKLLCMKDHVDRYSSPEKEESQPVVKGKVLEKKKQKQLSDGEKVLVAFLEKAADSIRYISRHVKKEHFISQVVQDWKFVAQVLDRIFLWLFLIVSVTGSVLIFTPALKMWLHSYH
Chain of β3α4β2α6β2 nAChR (P43681 29-627 limits assumed): as the sequence (P43681 29-627 limits assumed) above
Chain of β3α4β2α6β2 nAChR (P17787 26-502): as the sequence (P17787 26-502) above
Chain of β3α4β2α6β2 nAChR (Q15825 26-494): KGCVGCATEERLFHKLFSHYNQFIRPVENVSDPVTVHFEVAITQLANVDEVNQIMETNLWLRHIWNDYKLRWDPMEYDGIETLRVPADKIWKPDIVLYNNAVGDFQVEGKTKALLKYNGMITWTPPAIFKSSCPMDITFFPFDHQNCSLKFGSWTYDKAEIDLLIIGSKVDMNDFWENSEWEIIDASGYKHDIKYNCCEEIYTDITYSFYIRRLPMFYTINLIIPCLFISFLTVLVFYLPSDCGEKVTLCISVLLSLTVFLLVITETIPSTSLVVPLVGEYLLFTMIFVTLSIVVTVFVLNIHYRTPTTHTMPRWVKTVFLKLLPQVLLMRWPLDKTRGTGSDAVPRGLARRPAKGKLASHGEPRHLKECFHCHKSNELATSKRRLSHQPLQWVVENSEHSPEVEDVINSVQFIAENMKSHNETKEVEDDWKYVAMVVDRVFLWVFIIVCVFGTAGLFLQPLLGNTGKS
Chain of β3α4β2α6β2 nAChR (P17787 26-502): as the sequence (P17787 26-502) above
Chain of α4(2)β2(2)α5 nAChR (P17787 26-502): as above
Chain of α4(2)β2(2)α5 nAChR (P43681 29-627 limits assumed): as the sequence (P43681 29-627 limits assumed) above
Chain of α4(2)β2(2)α5 nAChR (P30532 23-468): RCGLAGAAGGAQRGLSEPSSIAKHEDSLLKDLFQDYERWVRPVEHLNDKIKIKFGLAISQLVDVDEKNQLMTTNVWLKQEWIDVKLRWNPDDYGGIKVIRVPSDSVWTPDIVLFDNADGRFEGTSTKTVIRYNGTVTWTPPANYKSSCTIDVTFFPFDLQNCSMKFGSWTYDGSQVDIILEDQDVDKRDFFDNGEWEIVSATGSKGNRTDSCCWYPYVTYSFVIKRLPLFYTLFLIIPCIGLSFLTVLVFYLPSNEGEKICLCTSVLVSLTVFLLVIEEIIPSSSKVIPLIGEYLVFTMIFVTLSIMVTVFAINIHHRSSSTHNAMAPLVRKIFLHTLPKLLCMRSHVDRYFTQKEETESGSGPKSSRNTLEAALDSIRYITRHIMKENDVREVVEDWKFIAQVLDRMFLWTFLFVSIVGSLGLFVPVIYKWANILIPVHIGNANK
Chain of α3β4 nAChR (P32297 32-505): as the sequence (P32297 32-505) above
Chain of α3β4 nAChR (P30926 22-498): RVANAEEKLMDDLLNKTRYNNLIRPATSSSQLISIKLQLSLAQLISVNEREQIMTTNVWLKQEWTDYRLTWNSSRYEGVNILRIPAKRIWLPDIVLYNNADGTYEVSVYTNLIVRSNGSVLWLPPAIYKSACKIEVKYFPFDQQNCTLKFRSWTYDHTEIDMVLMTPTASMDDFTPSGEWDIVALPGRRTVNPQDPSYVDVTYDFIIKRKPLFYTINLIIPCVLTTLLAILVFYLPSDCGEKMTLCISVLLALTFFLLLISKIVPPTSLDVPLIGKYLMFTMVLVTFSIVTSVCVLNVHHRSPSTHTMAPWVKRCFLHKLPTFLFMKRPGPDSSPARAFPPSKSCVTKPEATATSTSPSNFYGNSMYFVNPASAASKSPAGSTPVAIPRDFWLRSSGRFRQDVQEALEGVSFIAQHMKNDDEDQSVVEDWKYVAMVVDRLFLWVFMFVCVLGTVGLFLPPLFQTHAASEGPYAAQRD

C[n+]1ccccc1 [n-MP, 1-methylpyridinium]
Effect on ACh responses of α3β4 receptors (α3β4 nAChR): no effect | Effect on ACh responses of α3β2 receptors with high levels of β2 (α3β2 nAChR; alpha:beta RNA 1:5): no effect | Effect on ACh responses of α3β2 receptors with high levels of α3 (α3β2 nAChR; alpha:beta RNA 5:1): significant potentiation | Effect on ACh-evoked peak-current responses of LS α4β2 receptors [1]: increasing the responses of LS receptors | Mode of action on LS α4β2 receptors ([1]; 100 μM n-MP, 10 to 100 μM ACh): working as a PAM at those intermediate concentrations | LS α4β2 ACh responses after n-MP washout ([1]; 300 μM n-MP bath application): significant increases | Imax of ACh, From Figure 7 ([1]; LS, ACh co-applied with 100 μM n-MP, relative to 100 μM ACh control): 1.824 ± 0.062 | Effect of bath-applied n-MP on LS α4β2 ACh responses ([1]; varying bath concentrations, periodic 100 μM ACh applications): small concentration-dependent increase | α7 net-charge response to compound co-applied with PNU-120596 (human α7 nAChR): PAM-dependent responses | Effect on ACh-evoked peak-current responses of HS α4β2 receptors [2]: decreasing the responses of HS receptors; also recorded: decreasing those of HS receptors | Mode of action on HS α4β2 ACh-evoked responses ([2]; 100 μM n-MP, ACh competition experiment): competitive antagonist | Effect of bath-applied n-MP on HS α4β2 ACh responses ([2]; varying bath concentrations, periodic 10 μM ACh applications): concentration-dependent, and only partially reversible, inhibition | Effect on ACh responses of α4β2α5 receptors (α4(2)β2(2)α5 nAChR): antagonist | Bioavailability [3]: good bioavailability | Effect on ACh responses of α6-containing receptors (β3α4β2α6β2 nAChR): no significant effect

C[N+](C)(C)CCO [choline]
EC50 (human α7 nAChR): ~200 µM | Net charge Imax with PNU-120596 co-application versus applied alone (human α7 nAChR; 10 μM PNU-120596): roughly 100 fold | α7 net-charge response to compound co-applied with PNU-120596 (human α7 nAChR): greater than the initial ACh controls

C[N+]1(C)CCCCC1 [dMP, 1,1-dimethylpiperidium]
Effect on ACh-evoked peak-current responses of LS α4β2 receptors [1]: increasing the responses of LS receptors | α7 net-charge response to compound co-applied with PNU-120596 (human α7 nAChR): large responses | α7 response to compound applied alone (human α7 nAChR; 100 μM compound, compared to 60 μM ACh control): comparable to those stimulated by the control application of 60 μM ACh | Effect on ACh-evoked peak-current responses of HS α4β2 receptors [2]: decreasing the responses of HS receptors; also recorded: strongly inhibited

CC(=O)OCC[N+](C)(C)C [ACh, Acetylcholine chloride, reference compound]
Imax, From Figure 7 [1]: 2.327 ± 0.395 | Imax, From replicates, Averages ± S.D. [1]: 2.290 ± 0.714 | Imax, From replicates, Averages ± S.D. [2]: 1.535 ± 0.080

Cn1c(=O)c2c(ncn2C)n(C)c1=O [caffeine, reference compound]
Effect on ACh-evoked peak-current responses of LS α4β2 receptors [1]: lacks significant nAChR activity | α7 net-charge response to compound co-applied with PNU-120596 (human α7 nAChR): lacks significant nAChR activity | Effect on ACh-evoked peak-current responses of HS α4β2 receptors [2]: lacks significant nAChR activity
